# ChEMBL document CHEMBL1137156, “Novel substituted 4-phenyl-[1,3]dioxanes: potent and selective orexin receptor 2 (OX(2)R) antagonists” (Bioorg Med Chem Lett, 2004)
# Key:
# Orexin receptor type 2 = molecular target: T1, Orexin receptor type 2 (Homo sapiens, UniProt O43614); assay: Binding affinity towards human orexin receptor type 2 was determined using [125I]-Orexin A as radio ligand
# T1 sequence (O43614 whole entry): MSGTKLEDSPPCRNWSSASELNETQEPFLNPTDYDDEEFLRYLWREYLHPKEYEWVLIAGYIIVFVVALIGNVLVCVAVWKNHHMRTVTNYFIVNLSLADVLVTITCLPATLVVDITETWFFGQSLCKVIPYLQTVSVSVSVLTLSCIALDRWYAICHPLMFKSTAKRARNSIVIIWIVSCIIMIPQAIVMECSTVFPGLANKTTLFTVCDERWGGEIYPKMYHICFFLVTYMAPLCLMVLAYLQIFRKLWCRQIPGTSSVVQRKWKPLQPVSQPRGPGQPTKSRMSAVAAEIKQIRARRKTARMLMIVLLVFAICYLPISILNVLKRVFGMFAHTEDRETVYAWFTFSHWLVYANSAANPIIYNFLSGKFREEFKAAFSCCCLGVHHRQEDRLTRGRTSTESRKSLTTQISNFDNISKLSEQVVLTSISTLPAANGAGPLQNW
# [1] = molecular target: T2, Orexin/Hypocretin receptor type 1 (Homo sapiens, UniProt O43613); assay: Binding affinity towards human orexin receptor type 1 was determined using [125I]-Orexin A as radio ligand
# T2 sequence (O43613 whole entry): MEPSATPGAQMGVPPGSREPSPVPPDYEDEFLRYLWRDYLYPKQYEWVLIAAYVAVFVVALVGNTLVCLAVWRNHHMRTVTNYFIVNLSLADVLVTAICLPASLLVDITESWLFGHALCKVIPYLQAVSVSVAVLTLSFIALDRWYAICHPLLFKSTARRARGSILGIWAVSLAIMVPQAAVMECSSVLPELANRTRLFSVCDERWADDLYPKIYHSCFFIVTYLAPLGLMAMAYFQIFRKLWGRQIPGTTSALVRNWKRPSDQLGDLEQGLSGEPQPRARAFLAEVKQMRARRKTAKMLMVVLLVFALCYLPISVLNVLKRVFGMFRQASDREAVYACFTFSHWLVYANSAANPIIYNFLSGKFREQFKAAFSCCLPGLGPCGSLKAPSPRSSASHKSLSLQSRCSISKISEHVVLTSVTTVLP
# In short: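 Clonal CHO-K1 cells expressing the orexin receptor, grown adherent on poly-D-lysine-coated plates. Binding in Dulbecco's PBS with 0.1% w/v BSA, 10⁵ cpm ¹²⁵I-orexin A (2200 Ci/mmol) plus test compound, 90-120 min at room temperature. Wells washed with iced buffer, then scintillation counted. Ki with 95% confidence intervals from N = 3 assays.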
# Homo sapiens = species: Homo sapiens; assay: Selectivity of Orexin type 2 receptor over Orexin type 1 receptor
# [2] = molecular target: T3, Orexin receptor type 2 (Homo sapiens) (UniProt O43614); assay: Antagonistic activity towards intracellular calcium levels in cells expressing Orexin receptor type 2; assay type: functional, cell-based
# T3 sequence (whole entry): T1 sequence (O43614 whole entry)
# In short: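 Fluo-3 AM-loaded cells expressing OX2R, intracellular Ca⁺⁺ fluorescence. […] For compounds with OX2R pKi above 6.3, pKB came from the orexin B EC50 and IC50s from antagonist dilutions, all on one 96-well plate.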
SMILES,Ki (Orexin receptor type 2),Ki [1],Selectivity (Homo sapiens),pKb [2]
CC1(C)OC[C@H](NC(=O)Nc2ccccc2-c2cccc(Cl)c2)[C@H](c2ccccc2)O1,79.4 nM,501 nM,6,–
CC1(C)OC[C@H](NC(=O)Nc2cccc(Br)c2)[C@H](c2ccccc2)O1,1000 nM,> 10000 nM,> 9,–
CC1(C)OC[C@H](NC(=O)Nc2ccccc2)[C@H](c2ccccc2)O1,501 nM,> 10000 nM,> 20,–
COc1ccccc1NC(=O)N[C@H]1COC(C)(C)O[C@H]1c1ccccc1,2510 nM,> 10000 nM,> 4,–
CC1(C)OC[C@H](NC(=O)Oc2ccccc2Cl)[C@H](c2ccccc2)O1,1580 nM,> 10000 nM,> 6,–
CC1(C)OC[C@H](NC(=O)Nc2ccc(Br)cc2)[C@H](c2ccccc2)O1,251 nM,> 10000 nM,> 40,–
CC1(C)OC[C@H](NC(=O)Nc2ccccc2F)[C@H](c2ccccc2)O1,398 nM,> 10000 nM,> 20,–
CC1(C)OC[C@H](NC(=O)Nc2ccc(Cl)cc2Cl)[C@H](c2ccccc2)O1,20 nM,2510 nM,100,7
Cc1ccc(/N=C(\NC#N)N[C@H]2COC(C)(C)O[C@H]2c2ccccc2)c(Br)c1,1260 nM,> 10000 nM,> 8,–
CC1(C)OC[C@H](NC(=O)Nc2c(Cl)cccc2Cl)[C@H](c2ccccc2)O1,> 5010 nM,> 10000 nM,> 2,–
CC1(C)OC[C@H](NC(=O)Nc2ccccc2-c2ccccc2)[C@H](c2ccccc2)O1,100 nM,501 nM,4,–
CC1(C)OC[C@H](NC(=O)Nc2ccc(Br)cc2Br)[C@H](c2ccccc2)O1,5.01 nM,3160 nM,600,7.9
CC1(C)OC[C@H](NC(=O)Cc2ccccc2Br)[C@H](c2ccccc2)O1,1580 nM,> 10000 nM,> 7,–
CC1(C)OC[C@H](NC(=O)Nc2ccccc2Br)[C@H](c2ccccc2)O1,–,2000 nM,–,6.3
CC1(C)OC[C@H](NC(=O)Nc2ccccc2Cl)[C@H](c2ccccc2)O1,79.4 nM,> 10000 nM,> 100,6
CC(C)c1ccccc1NC(=O)N[C@H]1COC(C)(C)O[C@H]1c1ccccc1,2510 nM,> 10000 nM,> 4,–
Cc1ccc(Cl)c(NC(=O)N[C@H]2COC(C)(C)O[C@H]2c2ccccc2)c1,63.1 nM,> 5010 nM,> 80,–
Cc1cc(Br)ccc1NC(=O)N[C@H]1COC(C)(C)O[C@H]1c1ccccc1,39.8 nM,> 10000 nM,200,–
CC1(C)OC[C@H](NC(=O)Nc2ccc(Br)cc2Cl)[C@H](c2ccccc2)O1,6.31 nM,> 5010 nM,> 900,–
CC1(C)OC[C@H](NC(=O)Nc2ccccc2-c2cccnc2)[C@H](c2ccccc2)O1,316 nM,> 5010 nM,> 20,–
CC1(C)OC[C@H](NC(=O)Nc2ccccc2C(F)(F)F)[C@H](c2ccccc2)O1,100 nM,> 10000 nM,> 100,–
CC1(C)OC[C@H](NC(=O)Nc2cc(Cl)ccc2Cl)[C@H](c2ccccc2)O1,63.1 nM,> 5010 nM,> 80,–
CC1(C)OC[C@H](NC(=O)Nc2ccccc2-c2cccs2)[C@H](c2ccccc2)O1,50.1 nM,1000 nM,20,–
CC1(C)OC[C@H](NC(=O)Nc2ccccc2-c2ccccc2Cl)[C@H](c2ccccc2)O1,25.1 nM,126 nM,5,–
CC1(C)OC[C@H](/N=C(\S)Nc2ccccc2Br)[C@H](c2ccccc2)O1,398 nM,> 10000 nM,> 30,–
CC1(C)OC[C@H](NC(=O)c2ccc(Cl)cc2Cl)[C@H](c2ccccc2)O1,200 nM,> 10000 nM,> 50,–
CC1(C)OC[C@H](/N=C(\S)Nc2ccc(Cl)cc2Cl)[C@H](c2ccccc2)O1,200 nM,> 10000 nM,> 50,–
CC1(C)OC[C@H](NC(=O)Nc2ccccc2-c2ccsc2)[C@H](c2ccccc2)O1,79.4 nM,2000 nM,30,–
Cc1ccc(NC(=O)N[C@H]2COC(C)(C)O[C@H]2c2ccccc2)c(C)c1,126 nM,> 10000 nM,> 70,–
CC1(C)OC[C@H](NC(=O)Nc2ccccc2I)[C@H](c2ccccc2)O1,79.4 nM,> 5010 nM,> 70,6.5
